Screening data (PubChem)
Shown is part of a subset that was picked to be rich in hits.
NOD2-RIPK2 inh – inhibitors of human NOD2-RIPK2 interaction. O43353. CHO BLA complementation NOD2-RIPK2, CCF4 ratio. inhibition, % at 4.98 µM. actives 0.38% (n = 360,000). AID 624267; in the data active means inhibition above about 21%;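 further: 0% = vehicle only and 100% = reference blocker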
Target sequence (O43353 whole entry, looked up): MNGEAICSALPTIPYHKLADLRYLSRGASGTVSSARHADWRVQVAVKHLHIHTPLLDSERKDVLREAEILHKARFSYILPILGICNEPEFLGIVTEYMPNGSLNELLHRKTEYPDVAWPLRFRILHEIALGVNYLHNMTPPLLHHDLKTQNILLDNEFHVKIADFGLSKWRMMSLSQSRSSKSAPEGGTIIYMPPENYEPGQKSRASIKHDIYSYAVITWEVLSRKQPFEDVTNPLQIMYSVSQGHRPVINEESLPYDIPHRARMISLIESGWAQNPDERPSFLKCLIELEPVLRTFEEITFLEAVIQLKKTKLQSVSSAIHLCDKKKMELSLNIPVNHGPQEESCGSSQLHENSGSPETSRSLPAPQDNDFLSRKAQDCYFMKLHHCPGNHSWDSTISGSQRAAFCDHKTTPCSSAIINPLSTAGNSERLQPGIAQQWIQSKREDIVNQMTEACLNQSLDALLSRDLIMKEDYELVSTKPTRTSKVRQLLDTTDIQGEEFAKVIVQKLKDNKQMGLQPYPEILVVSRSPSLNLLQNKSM
CHOP inh – CHOP inhibition in unfolded protein response; CHO-K1 CHOP-promoter luciferase, tunicamycin-induced, 15-18 h; inhibition, % at 10 µM; actives 3.8% (n = 220,000); AID 2732;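 active means compounds that reduced the stress-induced luciferase reporter signal by more than about 70% of percent inhibition, limit read from the data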;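 further: 0% = tunicamycin plus vehicle and 100% = wells without tunicamycin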
UPR XBP1 act – adaptive UPR (XBP1) activation | CHO-XBP1 luciferase reporter, IRE1-XBP1 UPR activation, luminescence; percent of tunicamycin response, DMSO as zero | activation, % at 20 µM | actives 0.33% (n = 330,000);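 active means versus positive control, 20 µM dose yields 30% or more activation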;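 further: 100% = tunicamycin at 10 µg/mL and 0% = DMSO only wells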
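Material: CHO-XBP1 cells stably carrying IRE1-XBP1-driven luciferase reporter / Amount: 1000 cells per well / Compound: 20 µM, 1% DMSO / Times: 6 h treatment, 37 °C / Detection: luciferase luminescence / Measure: % activation of reporter signal versus tunicamycin and DMSO controls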
TLR9-MyD88 block – TLR9-MyD88 interaction inhibition. Q9NR96+Q99836. CHO BLA complementation TLR9-MyD88, CCF4 FRET ratio. inhibition, % at 4.98 µM. actives 0.21% (n = 340,000). AID 504734;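 active means inhibition above the mean over all tested compounds plus 3 SD, cut at about 21% in these data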;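 further: 0% = DMSO only wells and 100% = clavulanate BLA inhibitor control wells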
TLR4-MyD88 BLA – TLR4-MyD88 interaction inhibition in cells. HeLa CL3-4 TLR4/MyD88 BLA complementation, FRET ratio. inhibition, % at 8.4 µM. actives 0.18% (n = 200,000). AID 861; in the data active means inhibition above about 25%;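 further: 0% = vehicle and 100% = reference inhibitor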
UPR CHOP act – activators of apoptotic arm of unfolded protein response (CHOP); CHO-CHOP luciferase reporter, UPR activation, luminescence; percent of tunicamycin response over DMSO baseline; activation, % at 10 µM; actives 0.34% (n = 330,000); AID 449763;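 active means at 10 µM dose, activation of 40% or more, normalized to positive control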;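 further: 100% = tunicamycin at 10 µg/mL and 0% = DMSO alone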
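System: CHO-CHOP luciferase reporter cell line | Buffer or medium: F12 medium containing 10% fetal bovine serum | Doses: One dose, 10 µM in 0.5% DMSO | Times: 6 h compound exposure at 37 °C after overnight seeding | Signal: Luciferase luminescence | Read-out: % activation vs tunicamycin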
* hit, by the source's call.

Results for O=C(CNS(=O)(=O)c1ccc(Br)cc1)NCc1ccncc1 ?
NOD2-RIPK2 inh: -4.9; UPR XBP1 act: 1.0; TLR9-MyD88 block: -0.4; UPR CHOP act: -1.3

How did O=C(c1c(F)c(F)c(F)c(F)c1F)N1CCN(c2cccc(C(F)(F)F)c2)CC1 do in these assays?
NOD2-RIPK2 inh: -3.7; CHOP inh: 81.9*; UPR XBP1 act: 1.4; TLR9-MyD88 block: 12.6; TLR4-MyD88 BLA: 0.8; UPR CHOP act: -0.3

What do the screens show for `CC1=C(C)/C(=N/OC(=O)c2cccc([N+](=O)[O-])c2)C=CC1=O`?
NOD2-RIPK2 inh: 4.3; CHOP inh: 92.3*; UPR XBP1 act: -3.9; TLR9-MyD88 block: -6.8; TLR4-MyD88 BLA: 10.2; UPR CHOP act: 15.8

How did Cc1cc(NS(=O)(=O)c2ccc(NC(=O)C(c3ccccc3)c3ccccc3)cc2)no1 do in these assays?
NOD2-RIPK2 inh: -6.0; CHOP inh: 91.4*; UPR XBP1 act: 1.7; TLR9-MyD88 block: -5.1; TLR4-MyD88 BLA: -2.6; UPR CHOP act: 0.1

How did C=CCN(C/C(=N\O)c1sc(C(=O)OCC)nc1C)c1cccc(Br)c1 do in these assays?
NOD2-RIPK2 inh: 11.5; UPR XBP1 act: 3.1; TLR9-MyD88 block: -2.7; UPR CHOP act: -0.4

How did COc1ccc(Oc2c(-c3ccc(O)cc3O)n[nH]c2C)cc1 do in these assays?
NOD2-RIPK2 inh: -6.2; CHOP inh: 29.9; UPR XBP1 act: 1.0; TLR9-MyD88 block: -1.2; TLR4-MyD88 BLA: -5.5; UPR CHOP act: -1.3

What do the screens show for `CC1CC(=O)Nc2ccccc2N1C(=O)CN1CCN(c2ccccc2)CC1` (stereo not drawn)?
NOD2-RIPK2 inh: 10.8; CHOP inh: 80.1*; UPR XBP1 act: 1.6; TLR9-MyD88 block: 3.8; TLR4-MyD88 BLA: 1.4; UPR CHOP act: 0.5

How did CCn1ncc(Br)c1C(=O)N(C)C12CC3CC(CC(C3)C1)C2 do in these assays?
NOD2-RIPK2 inh: -6.3; CHOP inh: 87.1*; UPR XBP1 act: -3.0; TLR9-MyD88 block: 16.0; TLR4-MyD88 BLA: 7.1; UPR CHOP act: -1.5

What do the screens show for `Cc1ccc2oc(C(F)(F)C(F)F)cc(=O)c2c1`?
NOD2-RIPK2 inh: -3.7; CHOP inh: 5.6; UPR XBP1 act: 0.8; TLR9-MyD88 block: 6.8; UPR CHOP act: 1.1

What do the screens show for `Cc1ccsc1/C=N/n1c(-c2cc(-c3ccccc3)n[nH]2)n[nH]c1=S`?
NOD2-RIPK2 inh: 10.6; CHOP inh: -0.3; UPR XBP1 act: 2.0; TLR9-MyD88 block: 3.2; UPR CHOP act: -0.7

How did COc1ccc(N2CC(O)=C(c3nc(-c4ccc(Cl)cc4)cs3)C2=N)cc1 do in these assays?
NOD2-RIPK2 inh: -14.2; CHOP inh: 13.2; UPR XBP1 act: 85.2*; TLR9-MyD88 block: 3.1; TLR4-MyD88 BLA: -6.9; UPR CHOP act: 18.5

Results for COc1cccc(C(=O)Nc2nc(-c3ccc(S(=O)(=O)N4CCOCC4)cc3)cs2)c1 ?
NOD2-RIPK2 inh: -1.9; CHOP inh: 83.6*; UPR XBP1 act: -3.8; TLR9-MyD88 block: -5.8; TLR4-MyD88 BLA: 9.9; UPR CHOP act: 2.1

Results for Cn1c(=O)cc(SCC(=O)NCCC2=CCCCC2)c2cc(Cl)ccc21 ?
NOD2-RIPK2 inh: 3.9; CHOP inh: 93.1*; UPR XBP1 act: -1.6; TLR9-MyD88 block: -6.0; TLR4-MyD88 BLA: -11.0; UPR CHOP act: -1.3

Results for Fc1cccc(Cc2c(-c3ccccc3)nc3c4ccccc4ccn23)c1 ?
NOD2-RIPK2 inh: 7.0

How did CCCc1nc2c(=O)n(C)c(=O)nc-2n(C)n1 do in these assays?
NOD2-RIPK2 inh: 8.0; CHOP inh: 104.4*; TLR9-MyD88 block: -6.4; TLR4-MyD88 BLA: -11.0

How did O=C(Nc1ccccc1)Nc1cccc(Cl)c1Cl do in these assays?
NOD2-RIPK2 inh: -6.8; CHOP inh: 15.1; UPR XBP1 act: 1.3; TLR9-MyD88 block: -0.2; TLR4-MyD88 BLA: 3.1; UPR CHOP act: 4.0

How did CCc1ccc(NC(=O)CSc2nnc(C)c(=O)n2N)cc1 do in these assays?
NOD2-RIPK2 inh: 0.3; UPR XBP1 act: -2.2; TLR9-MyD88 block: 4.2; UPR CHOP act: 2.3

What do the screens show for `CC(=O)Nc1ccc(NC(=O)CCn2c(=S)oc3ccccc32)cc1`?
NOD2-RIPK2 inh: -7.6; CHOP inh: 13.0; UPR XBP1 act: 2.3; TLR9-MyD88 block: -9.4; TLR4-MyD88 BLA: -17.8; UPR CHOP act: 0.1
